Series [1] is described as follows: Cytotoxicity against HEL cells. In kind it is cell-based. Conditions: human; call rule not given here.
For series [2], the system named is MT4. The series is described as follows: Cytotoxicity against human MT4 cells assessed as cell viability by propidium iodide staining-based cell counting analysis. The gist of the method:
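MT-4 cultures, untreated or treated, were counted on an automated cell counter. Total and dead cells were enumerated by propidium iodide-based assay.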

Series [3] relates to Human alphaherpesvirus 1. The series is described as follows: Antiviral activity against acyclovir-resistant thymidine kinase-deficient Herpes simplex virus 1 KOS infected in HEL cells assessed as inhibition of virus-induced cytopathicity. It counts as functional, organism-based. Conditions: Human alphaherpesvirus 1, KOS. Background: Cytopathic effects are the visible damage that an infection or toxin causes in cultured cells.

Series [4] relates to Human immunodeficiency virus 1. The experiment in a line: Antiviral activity against HIV1 infected in human MT4 cells assessed as p24 production after 3 days. The note with it: Human immunodeficiency virus 1, MT4, 72 h.
Series [5] is described as follows: Chemical stability in d6 acetone/trizma buffer at 5 mg in absence of carboxypeptidase Y. It counts as physicochemical. The gist of the method: (§1)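 Prodrug kept in d6-acetone plus Trizma buffer (pH 7.6) without carboxypeptidase Y; integrity followed by 31P NMR.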
The nature of series [6]: Prodrug conversion assessed as carboxypeptidase Y (unknown origin)-mediated metabolite formation lacking one ester moiety at 5 mg measured every 5 mins for 24 hrs by 31P-NMR analysis. It counts as ADME. The note with it: human. The essentials:
(§2)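 Prodrug incubated with carboxypeptidase Y in d6-acetone/Trizma buffer (pH 7.6); conversion followed over time by 31P NMR.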

Series [7] deals with Felid alphaherpesvirus 1. The experiment in a line: Antiviral activity against Feline herpesvirus infected in cat CRFK cells assessed as inhibition of virus-induced cytopathicity. It counts as functional, organism-based. The note with it: Felid alphaherpesvirus 1, CRFK.
Series [8] relates to Hepatitis C virus. The series is described as follows: Antiviral activity against Hepatitis C virus genotype 1b infected in human HuH7 cells assessed as inhibition of viral replication. It counts as functional, organism-based, Hepacivirus hominis. The note with it: Huh-7, read-out: EC50.
Series [9] deals with Human alphaherpesvirus 1. The series is described as follows: Antiviral activity against Herpes simplex virus 1 KOS infected in HEL cells assessed as inhibition of virus-induced cytopathicity. In kind it is functional, organism-based. The note with it: Human alphaherpesvirus 1, KOS.
Series [10] relates to Human alphaherpesvirus 2. The experiment in a line: Antiviral activity against Herpes simplex virus 2 G infected in HEL cells assessed as inhibition of virus-induced cytopathicity. In kind it is functional, organism-based. The note with it: Human alphaherpesvirus 2, strain G.
The nature of series [11]: Chemical stability in d6 acetone/trizma buffer at 4.8 mg in absence of carboxypeptidase Y. In kind it is physicochemical. The gist of the method: as §1
Series [12] can be described thus: Prodrug conversion assessed as carboxypeptidase Y (unknown origin)-mediated (8S)-1-(2-amino-6-oxo-1,6-dihydro-9H-purin-9-yl)-8-methyl-6-oxido-2,5-dioxa-7-aza-6-phosphanonan-9-oate 6-oxide formation at 5 mg measured after 7.5 hrs by 31P-NMR analysis. The note with it: human. It counts as ADME. The gist of the method: as §2
Series [13] has as its system CCRF-CEM. The series is described as follows: Cytostatic activity against human CEM cells assessed as growth inhibition after 3 days by particle counting analysis. Conditions: 72 h. It counts as functional, cell-based. The essentials:
(§3)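 Tumor cells seeded and exposed to a range of compound concentrations. Cell number counted with a particle counter after 2 days (L1210, L1210/TK) or 3 days (CEM, CEM/TK, HeLa, HeLa TK, Caco-2, Colo-320).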

Series [14] can be described thus: Prodrug conversion assessed as carboxypeptidase Y (unknown origin)-mediated (S)-2-((((2R,3S,4R,5R)-5-(5-amino-4-carbamoyl-1H-imidazol-1-yl)-3,4-dihydroxytetrahydrofuran-2-yl)methoxy)oxidophosphorylamino)propanoate formation at 4.8 mg measured after 24 hrs by 31P-NMR analysis. In kind it is ADME. Conditions: human. The gist of the method:
as §2

The test system of series [15] is L1210. The series is described as follows: Cytostatic activity against mouse L1210 cells assessed as growth inhibition after 2 days by particle counting analysis. It counts as functional, cell-based. The note with it: L1210, 48 h. The gist of the method: as §3
Series [16] has as its system HeLa. The series is described as follows: Cytostatic activity against human HeLa cells assessed as growth inhibition after 3 days by particle counting analysis. It counts as functional, cell-based. The note with it: 72 h. The gist of the method: as §3
Series [17] relates to HeLa. The series is described as follows: Cytostatic activity against thymidine kinase-deficient human HeLa cells assessed as growth inhibition after 3 days by particle counting analysis. It counts as functional, cell-based. Conditions: 72 h. The essentials:
as §3

The test system of series [18] is CCRF-CEM. The series is described as follows: Cytostatic activity against thymidine kinase-deficient human CEM cells assessed as growth inhibition after 3 days by particle counting analysis. It counts as functional, cell-based. The note with it: 72 h. The essentials:
as §3

For series [19], the system named is Caco-2. The series is described as follows: Cytostatic activity against human Caco2 cells assessed as growth inhibition after 3 days by particle counting analysis. It counts as functional, cell-based. Conditions: Caco-2, 72 h. The essentials:
as §3

Series [20] deals with CCRF-CEM. The series is described as follows: Cytotoxicity against human CEM cells. It counts as cell-based.
Series [21] deals with Human immunodeficiency virus 2. The experiment in a line: Antiviral activity against HIV2 ROD infected in human CEM cells assessed as virus-induced giant cell formation after 4 days by microscopic analysis. In kind it is functional, organism-based. Conditions: Human immunodeficiency virus 2, ISOLATE ROD, CCRF-CEM, 96 h. The essentials:
(§4)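 CEM cells (∼3 × 10^5 cells/cm3) infected with 100 CCID50/mL of HIV-1(IIIB) or HIV-2(ROD), seeded into wells with compound dilutions. Giant cell formation examined microscopically after 4 days at 37 °C.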

In series [22] the test system is COLO 320. The experiment in a line: Cytostatic activity against human COLO320 cells assessed as growth inhibition after 3 days by particle counting analysis. In kind it is functional, cell-based. The note with it: COLO 320, 72 h. The essentials: as §3
Series [23] concerns L1210. The series is described as follows: Cytostatic activity against thymidine kinase-deficient mouse L1210 cells assessed as growth inhibition after 2 days by particle counting analysis. It counts as functional, cell-based. Conditions: L1210, 48 h. The gist of the method:
as §3

For series [24], the system named is Human immunodeficiency virus 1. The experiment in a line: Antiviral activity against HIV1 3B infected in human CEM cells assessed as virus-induced giant cell formation after 4 days by microscopic analysis. In kind it is functional, organism-based. Conditions: Human immunodeficiency virus 1, 3B, CCRF-CEM, 96 h. The essentials:
as §4

SMILES strings stand for the structures. pEC50, pIC50: −log10 of the molar value.

What is called CC50 is the concentration giving 50% cytotoxicity. The term pEC50 denotes the EC50 on a negative log10 scale, so that one unit is a factor of ten. `C[C@H](NP(=O)(N[C@@H](C)C(=O)OCc1ccccc1)OCCOCn1cnc2c(=O)[nH]c(N)nc21)C(=O)OCc1ccccc1` returned an MCC in series [1] of over 100 µM. In addition, the CC50 in [2] was 34.9 µM. In addition, the pEC50 in series [3] is 4.60; in series [4], 5.70; in series [7] it was under 4.00; in series [8], under 4.00; in series [9], 4.74; in [10], 4.80. Also, the Stability entry in series [5] and in series [11] was “Stable” each time. The Drug metabolism entry in series [6] and in [12] was “Active” throughout.

Broadly, the pIC50 is the negative decadic logarithm of the IC50, by convention in mol/L. Turning to `C[C@H](NP(=O)(N[C@@H](C)C(=O)OCC(C)(C)C)OC[C@H]1O[C@@H](n2cnc(C(N)=O)c2N)[C@H](O)[C@@H]1O)C(=O)OCC(C)(C)C`, the pIC50 in series [13], in series [15], in series [16] and in series [17] was under 3.60 each time. The compound also yielded an MCC in [1] of over 100 µM. For the same compound, the Drug metabolism entry in [14] is reported as “Not Active”. For the same compound, the pEC50 in [3], in series [7], in [9] and in series [10] was under 4.00 each time.

As to `Nc1ccn([C@@H]2CS[C@H](CO)O2)c(=O)n1` [LAMIVUDINE], the pIC50 in [13], in [18], in series [15], in series [19], in series [16] and in [17] was under 3.60 throughout. For the same compound, the pIC50 in series [22] and in [23] was under 3.60 in each case. The compound also showed a CC50 in [20] of over 250 µM. Besides, the pEC50 is 6.74 in series [21] and 7.00 in series [24].

Consider `Nc1nc2c(ncn2COCCO)c(=O)[nH]1` [ACYCLOVIR], for which the MCC in [1] is over 100 µM. Further, the CC50 in series [2] is over 250 µM. Besides, the pEC50 in series [3] is 4.64; in [4], under 3.60; in series [7], under 4.00; in [9] it was 6.64.

As for `C[C@H](NP(=O)(N[C@@H](C)C(=O)OCC(C)(C)C)OCCOCn1cnc2c(=O)[nH]c(N)nc21)C(=O)OCC(C)(C)C`, in series [1], the MCC was over 100 µM. Also, the CC50 in [2] amounted to 82.8 µM. Moreover, the pEC50 in series [3] is 4.70; in [4], 5.39; in series [7] it was under 4.00; in series [8], under 4.00; in series [9], 4.48; in series [10], 4.40.

With `Cc1cn([C@H]2C=C[C@@H](COP(=O)(N[C@@H](C)C(=O)OCc3ccccc3)N[C@@H](C)C(=O)OCc3ccccc3)O2)c(=O)[nH]c1=O`, the pIC50 is 4.04 in series [13]; 4.34 in series [18]; 5.05 in series [15]; 3.62 in series [19]; 3.94 in series [16]; 4.54 in series [17]. The pIC50 in series [22] is 3.88; in [23], 5.13. In addition, the results for the pEC50 in [21] and in series [24] were 7.02 and 6.85, respectively.

In the case of `Cc1cn([C@H]2C=C[C@@H](COP(=O)(N[C@@H](C)C(=O)OCC(C)(C)C)N[C@@H](C)C(=O)OCC(C)(C)C)O2)c(=O)[nH]c1=O`, the pIC50 in series [13] is 4.02; in series [18], 4.43; in series [15] it was 4.33; in series [19], 3.76; in series [16], 3.96; in [17], 4.28. Moreover, the pIC50 is 4.52 in series [22] and 4.64 in series [23]. Also, the figures for the pEC50 in series [21] and in [24] were 6.85 and 7.05, respectively.

The values are drawn from ChEMBL document CHEMBL3085645, “Design, synthesis and biological evaluation of phosphorodiamidate prodrugs of antiviral and anticancer nucleosides” (Eur J Med Chem, 2013).
